Assay: Toxicity liver stage against HepG2, at 10uM
Assay type: cell-based
Parameters: test concentration 10 uM, cell line HepG2-A16-CD81EGFP
Conditions: human, HepG2-A16-CD81EGFP cells; read-out: INHIBITION
Procedure, shortened: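 Uninfected HepG2-A16-CD81EGFP cells, 3 × 10^3 per well, 1536-well, plated on prespotted compound at 10 μM final, parasite-free screening media added to match infected plates; puromycin 10 μM positive, DMSO 0.5% negative; run in parallel with 48 h PbLuc assay at 37 °C, 5% CO2; viability by CellTiter-Glo luminescence, normalized to controls.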

SMILES	cytotoxicity at 10 µM [%]
CCn1c(C)nnc1SCCNc1nc(C)ncc1S(C)(=O)=O	-4.19
Cc1cc(NC(=O)N2CCN(C)CC2C)n(C)n1 (centres undefined)	9.92
CCn1cc(CN2CCCC(c3[nH]ncc3S(C)(=O)=O)C2)cn1 (centres undefined)	6.5
CN(C(=O)Cc1ccc(NC(=O)NC2CC2)cc1)c1ccccc1	6.35
COc1ccccc1-c1cc(C(=O)Nc2nc[nH]n2)[nH]n1	-2.2
CNS(=O)(=O)CC(=O)NC(c1cc(C)sc1C)C(C)C (centres undefined)	0.918
Cc1cnn(C2CCCN(C(=O)CCCOc3ccccc3F)C2)c1 (centres undefined)	-7.52
Cc1nc(C(=O)N2CC[C@@]3(C[C@H](NS(C)(=O)=O)CCO3)C2)cs1	-72.9
O=C(CN1CCOC(CNc2cccnn2)C1)NCc1cccs1 (centres undefined)	-14
CSc1ccc(NC(=O)Cn2cc(N)cn2)cc1	0.14
CN(C)C(=O)CN1C[C@H]2CC[C@@H](C1)N(Cc1ccccc1OCCO)C2	8.79
C[C@H](c1ccc(F)cc1)n1c(C2CCC2)n[nH]c1=O	-5.95
CN1CCc2[nH]cnc2C12CCN(C(=O)CCc1cccs1)CC2	-1.19
Cc1noc(-c2ccc(N3CCCC(C(N)=O)C3)nc2)n1 (centres undefined)	9.36
CCOC(=O)N1CCN(c2nc(CCN)nc3sc(C)c(C)c23)CC1	-43.4
Cc1nc(CN2CCCC(NCCCOc3ccc(F)cc3)C2)no1 (centres undefined)	-7.03
CC(C)N1CCC(CNC(=O)COc2ccc(F)cc2F)C1 (centres undefined)	-2.17
c1ccc(-c2nc(CN3CCCC3Cn3cccn3)no2)cc1 (centres undefined)	-6.69
CCOC(=O)C1(O)CCN(C(=O)Nc2ccc(CC)cc2)CC1	-130
CCn1ccnc1CN(C)c1cc(OC)ncn1	-37.5
CC(=O)NCc1ccc(C(=O)N2CCCC2c2cnn(C)c2)cc1 (centres undefined)	-13.5
Cc1cc(C)c2[nH]c(=O)c(CN3CCC(O)(CN(C)C)C3)cc2c1 (centres undefined)	-2.99

SMILES	cytotoxicity at 10 µM [%]
O=C(CNC1(CCO)CCOCC1)Nc1ccc(F)cc1F	-41.6
Cc1noc(C)c1CN1CCCC2(C1)CN(c1nncs1)CCO2 (centres undefined)	0.922
CNC(=O)c1sc2ccccc2c1C1CCN(c2cc(C)nc(C)n2)C1 (centres undefined)	10.8
O=c1[nH]c2cc3c(cc2cc1CN1CCCC1c1ccccn1)CCC3 (centres undefined)	-2.11
O=C(NCCSC1CCCC1)c1cnccn1	-0.95
CSCC[C@@H](CO)NC(=O)c1sc(-c2ccc(Cl)cc2)nc1C	6.45
O=C1Nc2ccccc2C12CCN(c1nccs1)CC2	-0.449
Cc1cc(NCC2CCN(c3ccccc3)C2)n2ncnc2n1 (centres undefined)	67
Cc1ccc(NS(=O)(=O)c2cc3c(c(C(=O)O)c2)OCCO3)cc1F	-5.77
CN(c1cccnc1N1CCCC1)S(=O)(=O)c1cnn(C)c1	-4.28
Cc1nccn1-c1ccc(C(C)Nc2cnn(C)c(=O)c2Cl)cc1 (centres undefined)	18.7
Cn1ncc2c(N3CCC3)nc(-c3ccncc3)nc21	11.8
Cc1cnn(CC2CCCCN2Cc2nc(-c3ccoc3)no2)c1 (centres undefined)	-7.2
COc1ccc(Cl)cc1C(=O)NC(CC(=O)O)c1cccs1 (centres undefined)	-6.16
CCOC(=O)C1CCN(C(=O)Cc2c(C)nc(C)[nH]c2=O)CC1	16.6
Cc1nc2cc(=O)[nH]n2c(C)c1CC(=O)NC(C)C	11.3
CCc1c(O)nc(SCC(=O)Nc2ccccc2)n(C(C)CC)c1=O (centres undefined)	0.585
Cc1nc(CN(C)C2CCN(Cc3ccno3)C2)no1 (centres undefined)	2.07
Cc1c[nH]c(CN(C)C(=O)c2ccc(CSc3nnc[nH]3)o2)n1	1.12
COc1cccc(OCCn2c(C)c(C)oc2=O)c1	-7.12
Cc1ccc(CN2CC[C@H]3O[C@@H](C(=O)N4CCCO4)CC[C@H]32)s1	-3.29
CN(Cc1ccc2c(c1)OCCO2)C(=O)Cn1cccnc1=O	3.01

SMILES	cytotoxicity at 10 µM [%]
CN(C)CCN(C)S(=O)(=O)CC1CCOCC1	-5.38
CCOCC(=O)N1CCC2(CC1)COCCN2CCOC	8.37
CCCOC(=O)N1CCCC2(CCN(Cc3cccc(C#N)c3)C2)C1 (centres undefined)	-4.59
O=C(CN1CCCC(Cn2cncn2)C1)NCc1ccco1 (centres undefined)	-0.587
O=C(c1cscn1)N1CCn2cnc(COCC3CC3)c2C1	-4.6
CSCC(C)NCc1ccc2[nH]c(C)c(C)c2c1 (centres undefined)	-0.369
Cc1ccc(C(=O)N2CCC3(CC2)COCCN(S(C)(=O)=O)C3)cc1C	3.27
O=C1NC2(CCN(Cc3ccsc3)CC2)CC1c1ccncc1 (centres undefined)	4.93
COC1CCN(S(=O)(=O)N2CCCC(c3cccc(C(=O)O)c3)C2)CC1 (centres undefined)	1.83
O=C(c1ncccc1O)N1CCN(Cc2ccco2)C(CCO)C1 (centres undefined)	3.89
COCC(C)N(Cc1ccccc1OC)C(=O)c1cc(C)[nH]c(=O)c1 (centres undefined)	-3.73
O=C(Nc1cccnc1)[C@H]1CO[C@H]2CCNC[C@H]2C1	9.24
Cc1cccc(Oc2ccccc2CNC(=O)C2CCNC(=O)C2)c1 (centres undefined)	3.6
Cc1ccc(CN(C)Cc2cnc(N3CCOCC3)s2)o1	-8.46
CCOc1ccc(NC(=O)NC2CCc3nc(C)nn3C2)cc1Cl (centres undefined)	-3.81
COCCN(CC1CCCN(C2Cc3ccccc3C2)C1)C(=O)CSC (centres undefined)	-1.66
COCC1CN(S(=O)(=O)Cc2ccc(C)cc2)Cc2c1cnn2C (centres undefined)	3.51
Cc1cccc(OCCC(=O)N2CCCN(C(N)=O)CC2)c1C	-6.8
CN(CCC(F)(F)F)C(=O)C1CCCN1C(=O)OC(C)(C)C (centres undefined)	-0.653
COc1ccc(CC(=O)NC2CCc3nc(C)cn3C2)cc1 (centres undefined)	9.55
O=C(c1cscn1)N1C[C@@H]2C[C@@H](c3nnc(C4CC4)o3)O[C@@H]2C1	-16.9
Cc1ccc(OC2CCN(C(=O)C(C)Cn3cccn3)CC2)cc1 (centres undefined)	-2.09

SMILES	cytotoxicity at 10 µM [%]
COc1ccc(C(C)NCCc2ccc(NC(C)=O)cc2)c(OC)c1 (centres undefined)	4.49
COc1ccc(NC2CCCN(Cc3cnc(N(C)C)s3)C2)cc1OC (centres undefined)	3.46
COCCCS(=O)(=O)N(Cc1cccc(C)c1)Cc1ccccn1	2.47
Cc1ccc(=O)n(CC2(O)CCN(Cc3ccoc3)CC2)n1	-24.2
O=C(CCC1CCCN(C(=O)CCc2ccc(F)c(F)c2)C1)NC1CC1 (centres undefined)	2.49
Cc1ccc(N2C[C@@H]3CN(C(=O)c4ccccc4)CCO[C@@H]3C2)nn1	-5.52
CCn1ncc2c1C(COC)CN(Cc1ccsc1)C2 (centres undefined)	-7.47
COc1c(CNCc2ccc(Cn3cccn3)cc2)c(C)nn1C	35.5
CNS(=O)(=O)c1cc(C)c2[nH]c(=O)cc(C)c2c1	-7.76
CCNC(=O)[C@@H]1C[C@@H](NC(=O)Cc2cc(C)no2)CN1Cc1ccsc1	5.62
CCN(Cc1csc(CS(C)(=O)=O)n1)c1cccc(F)c1	7.25
O=C1COc2cc(C(=O)N3CCCC(n4cccn4)C3)ccc2N1 (centres undefined)	-22.6
Cc1noc(C)c1CCN1CCCC1c1nc2cc(F)ccc2[nH]1 (centres undefined)	9.3
Cc1nc(COC[C@H]2CC[C@H]3[C@H](CCN3c3ncccn3)O2)cs1	-71.2
O=C(Cc1csc(-c2ccco2)n1)N1CCN(c2ccccc2O)CC1	-10.7
CN1CCN(CCCNC(=O)CCc2nc3cc(Br)cnc3[nH]2)CC1	-124
Cn1ccc(CNC(=O)Nc2ccc(S(=O)(=O)C(F)F)cc2)c1	5.93
Cc1ccc(N2CCN(C(=O)CCC(F)(F)F)C(C)C2)cc1 (centres undefined)	-143
CC(=O)c1cn(CC(=O)N2CCC3(CC2)OCCO3)c2ccccc12	0.436
CCN(C)S(=O)(=O)NCC(C)(O)c1ccsc1 (centres undefined)	1.83
Cc1cccc(CN2CCN3C[C@H](Oc4cccnc4)C[C@H]3C2)n1	6.61
Cn1cccc1C(=O)N1CCO[C@@H]2CN(Cc3nccs3)C[C@@H]2C1	-103

SMILES	cytotoxicity at 10 µM [%]
CC1(c2ccccc2)CCCN(Cc2cncn2C2CCCC2)C1 (centres undefined)	16.3
Cc1ncsc1CNC(=O)N(Cc1ccccc1)CC(C)(C)O	-10.2
O=C(Cc1cccs1)N1C[C@@H]2CN(Cc3ccoc3)CCO[C@@H]2C1	-70.8
CCOc1c(Br)cc(CNC(C)c2nnc3n2CCC3)cc1OC (centres undefined)	-40.9
CC(=O)N1CCN(C(=O)CCCc2nnc(-c3ccccc3)o2)CC1	-12.5
Cc1nn(C)c(C)c1C1CCCN1C(=O)CCCc1ccccn1 (centres undefined)	2.43
Cc1ccc(S(=O)(=O)CCC(=O)NCc2nnc3n2CCC3)cc1	3.55
CN(C)S(=O)(=O)N1CCOC(c2cccc(-c3cncnc3)n2)C1 (centres undefined)	3.71
COc1ccccc1CC(=O)N1CCCC(n2nc(C)cc2C)C1 (centres undefined)	-4.48
CC(NC(=O)c1ccc(C(N)=O)cc1)c1cccc(N2CCOC2=O)c1 (centres undefined)	-2.83
Cn1cc(CN2CC[C@H]3O[C@H](C(=O)NC4CC4)CC[C@H]32)c2ccccc21	8.82
CC1(C(=O)Nc2ccc(F)c(-n3cccc3)c2)CCOCC1	-0.0972
Cn1cc(N2C[C@@H]3CN(S(=O)(=O)C4CC4)C[C@@H]3C2=O)cn1	1.86
O=C(c1cnccn1)N1CC[C@@H]2CO[C@@H](CN3CCCC3)[C@@H]2C1	-1.19
Cc1ccc(C(=O)N2CCc3ncc(Cn4cccn4)n3CC2)o1	2.31
OC[C@@H](O)CN(CCC(F)(F)F)c1ncccn1	2.41
CCC(=O)Nc1cccc(OCC(=O)N[C@@H]2C[C@@H]3CC[C@H]2C3)c1	-1.03
Cn1cc(C(=O)Nc2cccc(F)c2)ccc1=O	-9.66
COc1ccc(S(=O)(=O)NC(=O)COC2CCCCC2)cc1C	-3.56
CC(C)C(=O)N1CCN(Cc2csc(-c3ncccn3)n2)CC1	-5.1
COc1ccc(-c2nc3c([nH]2)CCCNC3=O)cc1OC	26.6

Reference: ChEMBL document CHEMBL4513216, “Probing the Open Global Health Chemical Diversity Library for Multistage-Active Starting Points for Next-Generation Antimalarials” (ACS Infect Dis, 2020)
